The species named for experiment [1] is Mus musculus. Put plainly: Antimuscarinic activity in intact mice was determined as the dose required to double the dose of oxotremorine inducing a predetermined tremor intensity. The class given is functional. The gist of the method: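 Male Swiss–Webster mice (24–32 g) were given the compound ip at 200 μmol/kg in groups of six or more, with six untreated controls. Twenty minutes later the oxotremorine ED50 (iv) was found by the up-and-down method, with intermittent spontaneous grade 2 tremor as end point. Active compounds were tested at two more doses, and the doubling dose came from linear regression of oxotremorine ED50 against antagonist dose.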

In experiment [2] the target is Muscarinic acetylcholine receptor. Put plainly: Compound was tested for the concentration that inhibited the specific binding of (-)-[3H]-NMS to muscarinic receptor in the rat cerebral cortex. The class given is tissue-based. The gist of the method:
(§1)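 Rat (male Sprague–Dawley, 200–300 g) cerebral cortex homogenate, 10 mg wet tissue/mL in 50 mM Na–K phosphate pH 7.4. Incubated 30 min at 30 °C with 0.3 nM (–)-[3H]NMS plus unlabelled ligand; filtration assay. Nonspecific binding with 10 μM atropine. IC50 from one-site competition fit, corrected by Cheng–Prusoff to Ki; three experiments in triplicate.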

The species named for experiment [3] is Cavia porcellus. The experiment can be described thus: Maximum contractile response relative to that elicited by carbachol in guinea pig ileum. The class given is functional. Put shortly:
(§2)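 Guinea pig ileum in Tyrode (pH 7.4, 0.3 mM hexamethonium), 37 °C, isotonic contractions at 1 g tension; cumulative agonist concentration–response curves, concentration raised stepwise by a factor of 2.15; maximal contraction expressed relative to the carbachol maximum. Three determinations, each in triplicate.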

The species named for experiment [4] is Cavia porcellus. Put plainly: Equilibrium dissociation constant of the compound-receptor complex was determined by its ability to antagonize carbachol-induced contractions in the ileum (spasmolytic activity). The class given is functional. Put shortly: (§3)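 Isolated guinea pig ileum in Tyrode solution (pH 7.4, 0.3 mM hexamethonium), 37 °C, isotonic recording at 1 g tension. Cumulative carbachol concentration–response curves (stepwise ×2.15) with at least three antagonist concentrations; dissociation constant from shifts, Schild slope checked where range allowed. Three determinations in triplicate.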

Experiment [5] is filed under the species Mus musculus. Put plainly: Antimuscarinic activity in intact mice was determined as the dose required to double the dose of oxotremorine inducing a predetermined tremor intensity. The class given is functional. Put shortly: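 Male Swiss–Webster mice (24–32 g), groups of six or more; antagonist given ip 200 μmol/kg, untreated controls. After 20 min, oxotremorine ED50 (iv) estimated by up-and-down method, end point intermittent spontaneous grade 2 tremor. Active compounds tested at two further doses; oxotremorine ED50 plotted against antagonist dose, dose doubling it found by linear regression.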

Experiment [6] deals with Muscarinic acetylcholine receptor. Put plainly: Compound was tested for the concentration that inhibited the specific binding of (-)-[3H]-NMS to muscarinic acetylcholine receptor in the rat cerebral cortex. The class given is tissue-based. Put shortly:
as §1

The species entered for experiment [7] is Cavia porcellus. The experiment can be described thus: In vitro effective concentration required to elicit half-maximal contractile response in guinea pig ileum.
The species entered for experiment [8] is Cavia porcellus. Put plainly: Dissociation constant of the compound-receptor complex. The class given is functional. Put shortly: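 Guinea pig ileum in Tyrode solution (pH 7.4) with 0.3 mM hexamethonium at 37 °C, contractions recorded isotonically at 1 g tension. Cumulative carbachol concentration–response curves were built in steps of a factor of 2.15, in the presence of at least three antagonist concentrations. Antagonism was analysed by Schild plots.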

The species entered for experiment [9] is Cavia porcellus. The experiment can be described thus: Maximum contractile response relative to that elicited by carbachol. The class given is functional. Put shortly: as §2
In experiment [10] the target is Muscarinic acetylcholine receptor. The experiment can be described thus: Compound was tested for the concentration that inhibited the specific binding of (-)-[3H]-NMS to muscarinic receptor in the rat cerebral cortex. The class given is tissue-based. Put shortly:
as §1

The species entered for experiment [11] is Cavia porcellus. Put plainly: Equilibrium dissociation constant of the compound-receptor complex was determined by its ability to antagonize carbachol-induced contractions in the ileum (spasmolytic activity). The class given is functional. The gist of the method: as §3
Experiment [12] is filed under the species Cavia porcellus. Put plainly: In vitro effective concentration required to elicit half-maximal contractile response in guinea pig ileum. The source holds these as a separate data set.

A value given as a limit tells only on which side of the number the result lay.

The Ki is a measure of affinity in units of concentration, obtained from inhibition or displacement. Usually Kd stands for the concentration at which binding is half-saturated. Low values mean a tighter complex, high ones a looser complex. `CC(=O)N1CCCC1C#CCN1CCCC1` (stereo not drawn) came in with a Tremorolytic dose in [1] of 6.3 µM/kg. Besides, the inhibitory constant (Ki) in experiment [2] worked out at 0.67 µM. In [3], this compound came in with an Emax of 0. In experiment [4], this compound came in with a dissociation constant (Kd) of 1.4 µM.
`CN(C)CC#CC1CCC(=O)N1C` (stereo not drawn): in experiment [3], the Emax turned out to be 0. Besides, the Kd in experiment [4] was found to be 496 µM. This compound also registered a Tremorolytic dose in [5] above 200 µM/kg. The same compound registered a Ki in experiment [6] of 204 µM.
As usually defined, the EC50 is the concentration giving half of the maximal effect. Lower therefore signals a more potent agent. In the case of `CC(=O)N1CCCC1C#CC[N+](C)(C)C.[I-]` (stereo not drawn), the Emax in experiment [3] worked out at 0.8. Also, the Ki in [6] was determined as 6.1 µM. Moreover, the EC50 in experiment [7] stood at 7.5 µM.
In the case of `CN1C(=O)CCC1C#CCN1CCCC1` (stereo not drawn), binding in experiment [8] was characterised by a dissociation constant (Kd) of 45.3 µM. The Ki in experiment [2] amounted to 18.3 µM. Also, in experiment [5], the Tremorolytic dose amounted to 78.3 µM/kg. The same compound gave an Emax in experiment [9] of 0.
In [3], `CN1C(=O)CCC1C#CC[N+](C)(C)C.[I-]` (stereo not drawn) had an Emax below 0.6. Moreover, in [6], the inhibition constant Ki was determined as 145 µM. This compound displayed an EC50 in [7] above 500 µM.
In turn, `CC(=O)N(C)C(C)C#CCN1CCCC1` (stereo not drawn) gave an Emax in experiment [3] of 0.83. Besides, the Tremorolytic dose in experiment [5] stood at 0.6 µM/kg.
On to `CC(=O)N1CCCC1C#CCN(C)C` (stereo not drawn), for which the Ki in experiment [10] stood at 25.4 µM. In [3], this compound displayed an Emax of 0. In addition, the Tremorolytic dose in [5] amounted to 119 µM/kg. This compound had a Kd in [11] of 125 µM.
`CC(=O)N(C(C)=O)C(C)C#CCN1CCCC1` (stereo not drawn) returned an Emax in experiment [3] of 0. In experiment [4], this compound gave an equilibrium dissociation constant (Kd) of 0.28 µM. Also, the Tremorolytic dose in experiment [5] worked out at 3.2 µM/kg.
In experiment [3], `CC(=O)N1C(=O)CCC1C#CCN1CCCC1` (stereo not drawn) gave an Emax of 0. The compound further registered a Kd in experiment [4] of 1.43 µM. Further, the Tremorolytic dose in [5] stood at 3.5 µM/kg. The same compound had an inhibition constant (Ki) in experiment [6] of 0.78 µM.
On to `CC(=O)N1C(=O)CCC1C#CC[N+](C)(C)C.[I-]` (stereo not drawn), for which the Emax in experiment [3] was found to be 0.78. This compound also displayed a Ki in experiment [6] of 6.4 µM. In [7], this compound returned an EC50 of 13.4 µM.
`CC(=O)N1C(=O)CCC1C#CCN(C)C` (stereo not drawn) gave an Emax in experiment [3] of 0. Further, in experiment [4], binding was characterised by a dissociation constant (Kd) of 95.6 µM. This compound also gave a Tremorolytic dose in [5] of 160 µM/kg. This compound also registered an inhibition constant (Ki) in [6] of 53.2 µM.
Take `CN1[C@@H]2CC[C@H]1C[C@@H](OC(=O)C(CO)c1ccccc1)C2` (stereo partly drawn) [ATROPINE]: the Tremorolytic dose in [1] amounted to 0.57 µM/kg. In experiment [8], this compound returned a Kd of 0.0009 µM.
For `C[N+](C)(C)CCOC(N)=O.[Cl-]` [CARBACHOL], in experiment [12], the EC50 is 0.1 µM. The compound also gave a Kd in [8] of 15.3 µM. Besides, the Emax in experiment [9] was found to be 1.

Values taken from ChEMBL document CHEMBL1124658, “Conformationally restricted analogues of the muscarinic agent N-methyl-N-(1-methyl-4-pyrrolidino-2-butynyl)acetamide” (J Med Chem, 1989).
